Shown are actives, neighbours in structure and some others; about 3.9% of the full set was active somewhere.
HIF activator – HIF pathway transcriptional activation; activation, % at 7.5 µM (by protocol); AID 1910; U2OS HRE-luciferase reporter, luminescence; normalized: DMSO 0%, desferrioxamine 100%; 0.32% of 300,000 active;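 active = mean activation of at least 10% of the iron chelator positive control signal, with at least half of replicates also reaching 10%; inconclusive = mean and replicate majority disagree about reaching 10%; inactive = mean and most replicates under 10%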
FXN GAA850 act – increases GAA850 frataxin promoter reporter activity; AID 540364; activation, % at 6 µM; HEK293 lucGAA850 FXN promoter luciferase reporter, 24 h; percent of 10 µM SAHA response; 0.56% of 360,000 active;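 active = activation above the average of all compounds screened plus 3 SD, cutoff fixed separately per campaign, cut at about 7.5% in these data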
AHR activator – human AHR activation | activation, % at 5 µM | AID 2796 | AHR-responsive luciferase reporter cells, luminescence | 2.5% of 320,000 active | P35869; in the data active = activation above about 47%
Target sequence (P35869 whole entry, looked up): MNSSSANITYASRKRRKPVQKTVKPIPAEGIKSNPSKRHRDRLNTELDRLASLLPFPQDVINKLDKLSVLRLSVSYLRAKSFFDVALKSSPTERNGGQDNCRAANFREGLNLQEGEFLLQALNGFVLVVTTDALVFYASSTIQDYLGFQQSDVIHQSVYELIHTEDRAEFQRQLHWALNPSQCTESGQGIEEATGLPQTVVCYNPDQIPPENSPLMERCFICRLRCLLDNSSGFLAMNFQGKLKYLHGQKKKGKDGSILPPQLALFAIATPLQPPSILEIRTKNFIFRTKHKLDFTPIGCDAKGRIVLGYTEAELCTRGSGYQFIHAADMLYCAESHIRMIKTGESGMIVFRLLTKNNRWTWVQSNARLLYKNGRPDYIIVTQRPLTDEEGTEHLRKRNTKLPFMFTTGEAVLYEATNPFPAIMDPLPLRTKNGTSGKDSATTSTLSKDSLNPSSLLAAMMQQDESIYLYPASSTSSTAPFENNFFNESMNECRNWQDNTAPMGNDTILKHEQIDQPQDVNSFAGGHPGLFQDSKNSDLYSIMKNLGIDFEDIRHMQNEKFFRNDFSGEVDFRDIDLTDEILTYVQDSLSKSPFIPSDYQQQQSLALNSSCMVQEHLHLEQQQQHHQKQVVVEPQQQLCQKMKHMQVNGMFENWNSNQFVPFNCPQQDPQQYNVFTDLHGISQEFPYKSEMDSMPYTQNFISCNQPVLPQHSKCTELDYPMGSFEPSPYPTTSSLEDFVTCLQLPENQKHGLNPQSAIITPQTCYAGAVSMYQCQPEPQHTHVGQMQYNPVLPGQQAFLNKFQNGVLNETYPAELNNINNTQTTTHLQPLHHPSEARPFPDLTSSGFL
ABCB6 inh 2 – blocks the human ABCB6 transporter; K562-ABCB6 porphyrin accumulation, flow cytometry, 1 h; stronger effect = lower value; fluorescence ratio to DMSO, % at 10 µM; 0.19% of 360,000 active;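 active = fluorescence ratio to DMSO below 75%, the collection mean minus 3 SD; inconclusive = too few cells collected in the well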;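 also: signal is porphyrin accumulated inside mitochondria; lower ratio means ABCB6 inhibition with less porphyrin fluorescence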
SR-BI DiI inh – inhibitors of mouse SR-BI mediated HDL lipid uptake; AID 488896; inhibition, % at 12.5 µM; Q61009; 0.96% of 320,000 active; ldlA[mSR-BI] CHO cells, DiI-HDL uptake fluorescence, 3 h;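 active = mean replicate inhibition of at least 70% and a set share of replicates each scoring 70 or more; inconclusive = meets just one of the two criteria; inactive = fails both criteria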
SR-BI DiI-HDL act – enhances SR-BI lipid uptake from DiI-HDL | CHO ldlA[mSR-BI] cells, DiI-HDL uptake fluorescence, 3 h; 100 = double the neutral-control signal | activation, % at 12.5 µM | 0.096% of 320,000 active;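 active = mean replicate activation of at least 60% and every replicate at or above 60%; inconclusive = mean or all-replicate condition met, but not both; inactive = mean below 60% and not all replicates reaching 60%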
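Material: SR-BI-overexpressing, LDLR-lacking CHO cells | Dosing: Single compound concentration, delivered by pin transfer | Probe or stimulus: Labelled HDL, 10 µg/mL | Signal: Bottom-read cell fluorescence after medium removal, ex 550/em 595 nm | Schedule: 3 h, 37 °C | Evaluation: HDL uptake via cellular fluorescence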
Numbers stand for hits; . = inactive; ? = inconclusive; / = no result given.

SMILES	HIF activator	FXN GAA850 act	AHR activator	ABCB6 inh 2	SR-BI DiI inh	SR-BI DiI-HDL act
COc1ccccc1NC(=O)Nc1nc(CC(=O)NCc2ccc(F)cc2)cs1	.	.	.	.	72	.
Cc1nc2ccccc2n1CCN1CCOCC1	.	.	72.5	.	.	.
Fc1ccc2nc(Nc3nc4c(F)cccc4s3)sc2c1	.	.	62	.	.	.
Nc1c(-c2ccc(Cl)cc2)cnn1-c1cccc(C(F)(F)F)c1	.	.	.	.	76.8	.
O=C(Nc1ccccc1)Nc1csc2ccccc12	.	.	61.2	.	/	/
CN1CCN(c2ccccc2NC(=O)c2ccc(-c3cccc(Cl)c3)o2)CC1	.	.	60.9	.	.	.
CCCCC(=O)N(C)c1c(C)nc2ccc(C(=O)NCCN(C)C)cn12	/	.	/	.	/	/
COc1ccc(NC(=O)NNS(=O)(=O)c2ccc(Br)cc2)cc1	.	.	/	.	.	.
O=S(=O)(c1cccnc1)N1CCCC(Nc2ccc(F)c(F)c2)C1 (centres undefined)	/	.	/	.	/	/
O=C(Nc1cccc(O)c1)c1cc2nc(-c3ccccc3)cc(-c3ccccc3)n2n1	.	.	.	.	.	.
Oc1ccc(CN2CCc3ccccc3C2)c2cccnc12	158.8	.	.	.	.	.
COc1ccccc1C1NC(=O)NC(C)=C1C(=O)OCC1CCCCC1 (centres undefined)	/	.	/	.	/	/
Cc1cc([N+](=O)[O-])nn1CCCC(=O)NCc1ccccc1	.	.	.	.	.	.
COc1ccc(OC)c(NC(=O)Nc2ccc(O)c3ccccc23)c1	.	.	49	.	.	.
C/C(=N/NC(=O)c1ccoc1C)c1ccc(NC(=O)c2ccncc2)cc1	.	.	.	.	.	.
CCN(CC)CCCNC(=O)CNC(=S)N(CCCN1CCOCC1)Cc1cccs1	.	.	.	.	.	.
Cc1cc(C)c2cc(C(=O)Nc3ccccc3)[nH]c2c1	.	.	47	.	.	.
COc1cc(OCC(N)=O)cc(OC)c1OC	/	.	.	.	.	.
Cc1ccc2cccc(NS(=O)(=O)c3ccccc3)c2n1	.	/	71.2	/	/	/
COc1cccc(N2CC(O)=C(c3nc4ccccc4s3)C2=N)c1	.	.	57	.	.	.
N/C(=N\OC(=O)c1ccccc1Cl)c1ccc(Cl)cc1	.	.	57.3	.	.	.
Cc1onc(-c2ccccc2)c1C(=O)NNC(=O)c1ccccc1O	.	.	78	.	.	.
O=C(NC(=S)NCCC1=CCCCC1)c1ccccc1Br	.	.	50	.	.	.
CN(CCOc1ccccc1)C(=O)c1cc([N+](=O)[O-])cc([N+](=O)[O-])c1	.	.	.	.	.	.
Cc1ccc(Nc2c([N+](=O)[O-])c(=O)oc3ccccc23)cc1	.	.	.	.	.	.
SMILES	HIF activator	FXN GAA850 act	AHR activator	ABCB6 inh 2	SR-BI DiI inh	SR-BI DiI-HDL act
COc1ccc(C(=O)N/N=C/c2cccc3cccnc23)cc1	12.4	.	.	.	.	.
COc1cc(NC(=O)c2ccc(Cl)cc2Cl)ccc1-c1cc2ccccc2oc1=O	.	.	.	.	83.9	.
CC(CC(=O)NCc1cccnc1)c1ccccc1 (centres undefined)	.	.	.	.	.	.
CCN(CC)c1ccc(-c2sc(Nc3ccccc3)n[n+]2-c2ccc(F)cc2)cc1	.	.	63.3	.	.	.
O=c1c2ccccc2nc2n1-c1ccccc1CCC2	.	.	.	.	.	.
COc1cccc(C(=O)Nc2cc3c4c(c2)CC(=O)N4CCC3)c1	.	.	.	.	.	.
COc1ccc(Cl)cc1NC(=O)C/C(C)=N/NC(=O)CC#N	.	.	71.9	.	.	.
Cc1nnc(SCC(=O)NC23CC4CC(CC(C4)C2)C3)s1	.	.	.	.	.	.
CCS(=O)(=O)c1nc(NC(C)=O)n[nH]1	.	.	.	.	.	.
O=C(Nc1ccc(F)c(F)c1)c1ccccc1-c1ccccc1	.	.	.	.	.	.
Cc1nc(-c2ccccn2)sc1C(=O)Nc1ccc(F)cc1	.	.	118	.	/	/
Cc1cc(NC(=S)NC(=O)C2CC2)ccc1Br	.	.	106	.	.	.
CC(C)(C)c1ccc(/C=N/NC(=S)Nc2cccnc2)cc1	.	/	.	/	/	/
c1ccc2c(c1)nc(NCCN1CCOCC1)c1nncn12	.	.	.	.	/	/
CC(C)(C)S(=O)N1Cc2cc(=O)n(Cc3ccccc3)cc2[C@@H]1CCO (some centres undefined)	/	.	/	.	.	.
C/C(=N/O)c1cccc(N2Cc3ccccc3C2)c1	.	.	.	.	.	.
Clc1ccc2nnc(Cl)n2n1	.	.	.	.	.	.
O=C(CN1CCN(c2ccc(O)cc2)CC1)Nc1ccc2c(c1)OCCCO2	/	.	.	.	75	.
COc1cc(NC(=O)CN(c2ccc(C)cc2)S(=O)(=O)c2c(C)n[nH]c2C)cc(OC)c1	.	.	.	.	.	.
COc1ccccc1NC(=O)CN1C(=O)NC2(CCCc3ccccc32)C1=O (centres undefined)	/	.	.	.	.	.
COc1ccc(N(CCN2C(=O)c3ccccc3C2=O)C(=O)c2cccc([N+](=O)[O-])c2)cc1	.	.	.	.	.	.
CCN(CC)C(=O)c1sc2nc(-c3ccncc3)[nH]c(=O)c2c1C	.	.	.	.	.	.
C/C(=N\Nc1nc2ccccc2[nH]1)c1ccccn1	179	.	.	.	.	.
COc1ccc(Cl)cc1C(=O)NNC(=O)c1nn(C)c(=O)c2ccccc12	/	.	66	.	.	.
CC(=O)NNC(=O)c1cc2c3ccccc3n(C)c2s1	.	.	74.6	.	.	.
CC(C)Cn1c(=O)c(C(=O)Nc2ccncc2)c(O)c2ccccc21	.	.	.	.	.	.
O=C(NCCSc1c[nH]c2ccccc12)c1ccc2c(c1)OCO2	.	.	50	.	.	.
CCOC(=O)c1c(C)[nH]c(C(=O)N/N=C/c2ccc(OC)c(OC)c2)c1C	.	.	.	.	.	.
